Active and inactive are the calls of the source. The calls are words filed in the database; no cut-off is given here.
Columns and labels:
Format in all cases: functional, cell-based
UO-31 = assay: Antiproliferative activity against human UO31 cells at 10 uM incubated for 48 hrs by sulforhodamine B assay
Summary of the method: (§1)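 Run by the NCI Developmental Therapeutics Program (Division of Cancer Treatment and Diagnosis) as part of the NCI60 human tumour cell line panel. Each compound was tested in vitro at a single dose of 10 μM, and the data are reported as one-dose mean graphs across the panel.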

T47D = assay: Antiproliferative activity against human T47D cells at 10 uM incubated for 48 hrs by sulforhodamine B assay; summary of the method: as §1
U-251 = assay: Antiproliferative activity against human U251 cells at 10 uM incubated for 48 hrs by sulforhodamine B assay; summary of the method: as §1
M14 = assay: Antiproliferative activity against human M14 cells at 10 uM incubated for 48 hrs by sulforhodamine B assay
Summary of the method: (§2)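 Run by the NCI Developmental Therapeutics Program (Division of Cancer Treatment and Diagnosis) as part of the NCI60 human tumour cell line panel screen. Each compound was tested at a single dose of 10 μM. Results are reported as one-dose mean graphs.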

MOLT-4 = assay: Antiproliferative activity against human MOLT4 cells at 10 uM incubated for 48 hrs by sulforhodamine B assay; summary of the method: as §2
UACC-257 = assay: Antiproliferative activity against human UACC257 cells at 10 uM incubated for 48 hrs by sulforhodamine B assay; summary of the method: as §1
A549 = assay: Antiproliferative activity against human A549/ATCC cells at 10 uM incubated for 48 hrs by sulforhodamine B assay; summary of the method: as §2
SK-MEL-28 = assay: Antiproliferative activity against human SK-MEL-28 cells at 10 uM incubated for 48 hrs by sulforhodamine B assay; summary of the method: as §2
SN12C = assay: Antiproliferative activity against human SN12C cells at 10 uM incubated for 48 hrs by sulforhodamine B assay; summary of the method: as §2
HOP-62 = assay: Antiproliferative activity against human HOP62 cells at 10 uM incubated for 48 hrs by sulforhodamine B assay; summary of the method: as §2
TK-10 = assay: Antiproliferative activity against human TK10 cells at 10 uM incubated for 48 hrs by sulforhodamine B assay; summary of the method: as §1
NCI-H23 = assay: Antiproliferative activity against human NCI-H23 cells at 10 uM incubated for 48 hrs by sulforhodamine B assay; summary of the method: as §2
OVCAR-4 = assay: Antiproliferative activity against human OVCAR4 cells at 10 uM incubated for 48 hrs by sulforhodamine B assay; summary of the method: as §2
SNB-75 = assay: Antiproliferative activity against human SNB75 cells at 10 uM incubated for 48 hrs by sulforhodamine B assay; summary of the method: as §1
HOP-92 = assay: Antiproliferative activity against human HOP92 cells at 10 uM incubated for 48 hrs by sulforhodamine B assay; summary of the method: as §2
EKVX = assay: Antiproliferative activity against human EKVX cells at 10 uM incubated for 48 hrs by sulforhodamine B assay; summary of the method: as §2
SK-MEL-2 = assay: Antiproliferative activity against human SK-MEL-2 cells at 10 uM incubated for 48 hrs by sulforhodamine B assay; summary of the method: as §2
NCI-H226 = assay: Antiproliferative activity against human NCI-H226 cells at 10 uM incubated for 48 hrs by sulforhodamine B assay; summary of the method: as §2
SK-OV-3 = assay: Antiproliferative activity against human SKOV3 cells at 10 uM incubated for 48 hrs by sulforhodamine B assay; summary of the method: as §2
KM12 = assay: Antiproliferative activity against human KM12 cells at 10 uM incubated for 48 hrs by sulforhodamine B assay; summary of the method: as §2
NCI-H460 = assay: Antiproliferative activity against human NCI-H460 cells at 10 uM incubated for 48 hrs by sulforhodamine B assay; summary of the method: as §2
OVCAR-5 = assay: Antiproliferative activity against human OVCAR5 cells at 10 uM incubated for 48 hrs by sulforhodamine B assay; summary of the method: as §2
UACC-62 = assay: Antiproliferative activity against human UACC62 cells at 10 uM incubated for 48 hrs by sulforhodamine B assay; summary of the method: as §1
OVCAR-8 = assay: Antiproliferative activity against human OVCAR8 cells at 10 uM incubated for 48 hrs by sulforhodamine B assay; summary of the method: as §2
786-0 = assay: Antiproliferative activity against human 786-0 cells at 10 uM incubated for 48 hrs by sulforhodamine B assay; summary of the method: as §2
HCT-116 = assay: Antiproliferative activity against human HCT116 cells at 10 uM incubated for 48 hrs by sulforhodamine B assay; summary of the method: as §2
ACHN = assay: Antiproliferative activity against human ACHN cells at 10 uM incubated for 48 hrs by sulforhodamine B assay; summary of the method: as §2
RXF 393 = assay: Antiproliferative activity against human RXF393 cells at 10 uM incubated for 48 hrs by sulforhodamine B assay; summary of the method: as §2
IGROV-1 = assay: Antiproliferative activity against human IGROV1 cells at 10 uM incubated for 48 hrs by sulforhodamine B assay; summary of the method: as §2
PC-3 = assay: Antiproliferative activity against human PC3 cells at 10 uM incubated for 48 hrs by sulforhodamine B assay; summary of the method: as §2
HCT-15 = assay: Antiproliferative activity against human HCT15 cells at 10 uM incubated for 48 hrs by sulforhodamine B assay; summary of the method: as §2
SF-268 = assay: Antiproliferative activity against human SF268 cells at 10 uM incubated for 48 hrs by sulforhodamine B assay; summary of the method: as §2
MCF7 = assay: Antiproliferative activity against human MCF7 cells at 10 uM incubated for 48 hrs by sulforhodamine B assay; summary of the method: as §2
Hs-578T = assay: Antiproliferative activity against human Hs 578T cells at 10 uM incubated for 48 hrs by sulforhodamine B assay; summary of the method: as §2
DU-145 = assay: Antiproliferative activity against human DU145 cells at 10 uM incubated for 48 hrs by sulforhodamine B assay; summary of the method: as §2
RPMI-8226 = assay: Antiproliferative activity against human RPMI8226 cells at 10 uM incubated for 48 hrs by sulforhodamine B assay; summary of the method: as §2
SR = assay: Antiproliferative activity against human SR cells at 10 uM incubated for 48 hrs by sulforhodamine B assay; summary of the method: as §1
OVCAR-3 = assay: Antiproliferative activity against human OVCAR3 cells at 10 uM incubated for 48 hrs by sulforhodamine B assay; summary of the method: as §2
HCC 2998 = assay: Antiproliferative activity against human HCC2998 cells at 10 uM incubated for 48 hrs by sulforhodamine B assay; summary of the method: as §2
NCI-H522 = assay: Antiproliferative activity against human NCI-H522 cells at 10 uM incubated for 48 hrs by sulforhodamine B assay; summary of the method: as §2
SW-620 = assay: Antiproliferative activity against human SW620 cells at 10 uM incubated for 48 hrs by sulforhodamine B assay; summary of the method: as §1
SF-539 = assay: Antiproliferative activity against human SF539 cells at 10 uM incubated for 48 hrs by sulforhodamine B assay; summary of the method: as §2
MDA-MB-468 = assay: Antiproliferative activity against human MDA-MB-468 cells at 10 uM incubated for 48 hrs by sulforhodamine B assay; summary of the method: as §2
SNB-19 = assay: Antiproliferative activity against human SNB19 cells at 10 uM incubated for 48 hrs by sulforhodamine B assay; summary of the method: as §2
A498 = assay: Antiproliferative activity against human A498 cells at 10 uM incubated for 48 hrs by sulforhodamine B assay; summary of the method: as §2
LOX IMVI = assay: Antiproliferative activity against human LOXIMVI cells at 10 uM incubated for 48 hrs by sulforhodamine B assay; summary of the method: as §2

Q: With O=C1C[C@H]2O[C@H]([C@@H](O)c3ccccc3)[C@H](O)[C@H]2O1 as the molecule, how does the Activity (UO-31) read?
A: Active

Q: What about the Activity (T47D) of the same molecule?
A: Active

Q: And the Activity (U-251)?
A: Active

Q: What about the Activity (M14) of the same molecule?
A: Active

Q: What about the Activity (MOLT-4) of the same molecule?
A: Active

Q: What about the Activity (UACC-257) of the same molecule?
A: Active

Q: What about the Activity (A549) of the same molecule?
A: Active

Q: What about the Activity (SK-MEL-28) of the same molecule?
A: Active

Q: And the Activity (SN12C)?
A: Active

Q: What about the Activity (HOP-62) of the same molecule?
A: Active

Q: And the Activity (TK-10)?
A: Active

Q: What about the Activity (NCI-H23) of the same molecule?
A: Active

Q: What about the Activity (OVCAR-4) of the same molecule?
A: Active

Q: And the Activity (SNB-75)?
A: Active

Q: And the Activity (HOP-92)?
A: Active

Q: What about the Activity (EKVX) of the same molecule?
A: Active

Q: What about the Activity (SK-MEL-2) of the same molecule?
A: Active

Q: What about the Activity (NCI-H226) of the same molecule?
A: Active

Q: And the Activity (SK-OV-3)?
A: Active

Q: What about the Activity (KM12) of the same molecule?
A: Active

Q: What about the Activity (NCI-H460) of the same molecule?
A: Active

Q: What about the Activity (OVCAR-5) of the same molecule?
A: Active

Q: And the Activity (UACC-62)?
A: Active

Q: And the Activity (OVCAR-8)?
A: Active

Q: What about the Activity (786-0) of the same molecule?
A: Active

Q: And the Activity (HCT-116)?
A: Active

Q: What about the Activity (ACHN) of the same molecule?
A: Active

Q: And the Activity (RXF 393)?
A: Active

Q: What about the Activity (IGROV-1) of the same molecule?
A: Active

Q: What about the Activity (PC-3) of the same molecule?
A: Active

Q: What about the Activity (HCT-15) of the same molecule?
A: Active

Q: What about the Activity (SF-268) of the same molecule?
A: Active

Q: What about the Activity (MCF7) of the same molecule?
A: Active

Q: And the Activity (Hs-578T)?
A: Active

Q: What about the Activity (DU-145) of the same molecule?
A: Active

Q: And the Activity (RPMI-8226)?
A: Active

Q: And the Activity (SR)?
A: Active

Q: And the Activity (OVCAR-3)?
A: Active

Q: What about the Activity (HCC 2998) of the same molecule?
A: Active

Q: And the Activity (NCI-H522)?
A: Active

Q: What about the Activity (SW-620) of the same molecule?
A: Active

Q: What about the Activity (SF-539) of the same molecule?
A: Active

Q: And the Activity (MDA-MB-468)?
A: Active

Q: And the Activity (SNB-19)?
A: Active

Q: And the Activity (A498)?
A: Active

Q: And the Activity (LOX IMVI)?
A: Active

Q: What does the source list for CC(=O)O[C@H](C)[C@@H]1O[C@@H]2CC(=O)O[C@@H]2[C@H]1O?
A: Activity (UO-31): inactive; Activity (T47D): inactive; Activity (U-251): inactive; Activity (M14): inactive; Activity (MOLT-4): inactive; Activity (UACC-257): inactive; Activity (A549): inactive; Activity (SK-MEL-28): inactive; Activity (SN12C): inactive; Activity (HOP-62): inactive; Activity (TK-10): inactive; Activity (NCI-H23): inactive; Activity (OVCAR-4): inactive; Activity (SNB-75): inactive; Activity (HOP-92): inactive; Activity (EKVX): inactive; Activity (SK-MEL-2): inactive; Activity (NCI-H226): inactive; Activity (SK-OV-3): inactive; Activity (KM12): inactive; Activity (NCI-H460): inactive; Activity (OVCAR-5): inactive; Activity (UACC-62): inactive; Activity (OVCAR-8): inactive; Activity (786-0): inactive; Activity (HCT-116): inactive; Activity (ACHN): inactive; Activity (RXF 393): inactive; Activity (IGROV-1): inactive; Activity (PC-3): inactive; Activity (HCT-15): inactive; Activity (SF-268): inactive; Activity (MCF7): inactive; Activity (Hs-578T): inactive; Activity (DU-145): inactive; Activity (RPMI-8226): inactive; Activity (SR): inactive; Activity (OVCAR-3): inactive; Activity (HCC 2998): inactive; Activity (NCI-H522): inactive; Activity (SW-620): inactive; Activity (SF-539): inactive; Activity (MDA-MB-468): inactive; Activity (SNB-19): inactive; Activity (A498): inactive; Activity (LOX IMVI): inactive

Q: Which results are given for O=C1C[C@H]2O[C@H]([C@H](O)c3ccccc3)[C@H](O)[C@H]2O1?
A: Activity (UO-31): Active; Activity (T47D): Active; Activity (U-251): Active; Activity (M14): Active; Activity (MOLT-4): Active; Activity (UACC-257): Active; Activity (A549): Active; Activity (SK-MEL-28): Active; Activity (SN12C): Active; Activity (HOP-62): Active; Activity (TK-10): Active; Activity (NCI-H23): Active; Activity (OVCAR-4): Active; Activity (SNB-75): Active; Activity (HOP-92): Active; Activity (EKVX): Active; Activity (SK-MEL-2): Active; Activity (NCI-H226): Active; Activity (SK-OV-3): Active; Activity (KM12): Active; Activity (NCI-H460): Active; Activity (OVCAR-5): Active; Activity (UACC-62): Active; Activity (OVCAR-8): Active; Activity (786-0): Active; Activity (HCT-116): Active; Activity (ACHN): Active; Activity (RXF 393): Active; Activity (IGROV-1): Active; Activity (PC-3): Active; Activity (HCT-15): Active; Activity (SF-268): Active; Activity (MCF7): Active; Activity (Hs-578T): Active; Activity (DU-145): Active; Activity (RPMI-8226): Active; Activity (SR): Active; Activity (OVCAR-3): Active; Activity (HCC 2998): Active; Activity (NCI-H522): Active; Activity (SW-620): Active; Activity (SF-539): Active; Activity (MDA-MB-468): Active; Activity (SNB-19): Active; Activity (A498): Active; Activity (LOX IMVI): Active
